Tests used:
[1] = tested on: Intestine; assay: Drug uptake in ICR mouse intestine assessed per organ at 370 kBq/100 ul, iv at 30 mins by gamma-counting analysis; assay type: ADME, organism-based; conditions: in vivo, 0.5 h
In short: (§1)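 Male ICR mice (5 weeks, about 20 g) got 18F tracer in saline (370 KBq per 100 μL) via tail vein; n = 5 per time point, killed at 2, 10, 30, 60 min. Organs removed and γ-counted against diluted injectate; expressed as % injected dose per organ.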

[2] = tested on: Intestine; assay: Drug uptake in ICR mouse intestine assessed per organ at 370 kBq/100 ul, iv at 10 mins by gamma-counting analysis; assay type: ADME, organism-based; conditions: in vivo; in short: as §1
[3] = tested on: Intestine; assay: Drug uptake in ICR mouse intestine assessed per organ at 370 kBq/100 ul, iv at 2 mins by gamma-counting analysis; assay type: ADME, organism-based; conditions: in vivo; in short: as §1
[4] = tested on: Stomach; assay: Drug uptake in ICR mouse stomach assessed per organ at 370 kBq/100 ul, iv at 60 mins by gamma-counting analysis; assay type: ADME, organism-based; conditions: in vivo, 1 h
In short: (§2)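 Normal male ICR mice (5 weeks, about 20 g) received the ¹⁸F tracer in saline (370 KBq per 100 μL) by tail-vein injection. Groups of n = 5 were killed at 2, 10, 30 and 60 min. Organs were removed, weighed and γ-counted against diluted aliquots of the injectate, giving % dose per gram. Stomach and intestine were expressed per organ. The brain ratio is 2 min/60 min uptake. Values are mean ± SD.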

[5] = tested on: Stomach; assay: Drug uptake in ICR mouse stomach assessed per organ at 370 kBq/100 ul, iv at 30 mins by gamma-counting analysis; assay type: ADME, organism-based; conditions: in vivo, 0.5 h; in short: as §1
[6] = tested on: Stomach; assay: Drug uptake in ICR mouse stomach assessed per organ at 370 kBq/100 ul, iv at 10 mins by gamma-counting analysis; assay type: ADME, organism-based; conditions: in vivo; in short: as §1
[7] = tested on: Stomach; assay: Drug uptake in ICR mouse stomach assessed per organ at 370 kBq/100 ul, iv at 2 mins by gamma-counting analysis; assay type: ADME, organism-based; conditions: in vivo; in short: as §1
[8] = tested on: Kidney; assay: Drug uptake in ICR mouse kidney at 370 kBq/100 ul, iv at 60 mins by gamma-counting analysis; assay type: ADME, organism-based; conditions: in vivo, 1 h
In short: (§3)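 Male ICR mice (5 weeks, about 20 g) got 18F tracer in saline (370 KBq per 100 μL) via tail vein; n = 5 per time point, killed at 2, 10, 30, 60 min. Organs weighed and γ-counted; percent dose per gram wet tissue from comparison with diluted injectate aliquots.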

[9] = tested on: Kidney; assay: Drug uptake in ICR mouse kidney at 370 kBq/100 ul, iv at 30 mins by gamma-counting analysis; assay type: ADME, organism-based; conditions: in vivo, 0.5 h; in short: as §3
[10] = tested on: Kidney; assay: Drug uptake in ICR mouse kidney at 370 kBq/100 ul, iv at 10 mins by gamma-counting analysis; assay type: ADME, organism-based; conditions: in vivo; in short: as §3
[11] = tested on: Lung; assay: Drug uptake in ICR mouse lung at 370 kBq/100 ul, iv at 60 mins by gamma-counting analysis; assay type: ADME, organism-based; conditions: in vivo, 1 h; in short: as §3
[12] = tested on: Kidney; assay: Drug uptake in ICR mouse kidney at 370 kBq/100 ul, iv at 2 mins by gamma-counting analysis; assay type: ADME, organism-based; conditions: in vivo; in short: as §3
[13] = tested on: Lung; assay: Drug uptake in ICR mouse lung at 370 kBq/100 ul, iv at 30 mins by gamma-counting analysis; assay type: ADME, organism-based; conditions: in vivo, 0.5 h; in short: as §3
[14] = tested on: Lung; assay: Drug uptake in ICR mouse lung at 370 kBq/100 ul, iv at 10 mins by gamma-counting analysis; assay type: ADME, organism-based; conditions: in vivo; in short: as §3
[15] = tested on: Lung; assay: Drug uptake in ICR mouse lung at 370 kBq/100 ul, iv at 2 mins by gamma-counting analysis; assay type: ADME, organism-based; conditions: in vivo; in short: as §3
[16] = tested on: Spleen; assay: Drug uptake in ICR mouse spleen at 370 kBq/100 ul, iv at 60 mins by gamma-counting analysis; assay type: ADME, organism-based; conditions: in vivo, 1 h; in short: as §3
[17] = tested on: Spleen; assay: Drug uptake in ICR mouse spleen at 370 kBq/100 ul, iv at 10 mins by gamma-counting analysis; assay type: ADME, organism-based; conditions: in vivo; in short: as §3
[18] = tested on: Spleen; assay: Drug uptake in ICR mouse spleen at 370 kBq/100 ul, iv at 30 mins by gamma-counting analysis; assay type: ADME, organism-based; conditions: in vivo, 0.5 h; in short: as §3
[19] = tested on: Spleen; assay: Drug uptake in ICR mouse spleen at 370 kBq/100 ul, iv at 2 mins by gamma-counting analysis; assay type: ADME, organism-based; conditions: in vivo; in short: as §3
[20] = tested on: Liver; assay: Drug uptake in ICR mouse liver at 370 kBq/100 ul, iv at 60 mins by gamma-counting analysis; assay type: ADME, organism-based; conditions: in vivo, 1 h; in short: as §3
[21] = tested on: Liver; assay: Drug uptake in ICR mouse liver at 370 kBq/100 ul, iv at 30 mins by gamma-counting analysis; assay type: ADME, organism-based; conditions: in vivo, 0.5 h; in short: as §3
[22] = tested on: Liver; assay: Drug uptake in ICR mouse liver at 370 kBq/100 ul, iv at 2 mins by gamma-counting analysis; assay type: ADME, organism-based; conditions: in vivo; in short: as §3
[23] = tested on: Liver; assay: Drug uptake in ICR mouse liver at 370 kBq/100 ul, iv at 10 mins by gamma-counting analysis; assay type: ADME, organism-based; conditions: in vivo; in short: as §3
[24] = tested on: Heart; assay: Drug uptake in ICR mouse heart at 370 kBq/100 ul, iv at 60 mins by gamma-counting analysis; assay type: ADME, organism-based; conditions: in vivo, 1 h; in short: as §3
[25] = tested on: Heart; assay: Drug uptake in ICR mouse heart at 370 kBq/100 ul, iv at 30 mins by gamma-counting analysis; assay type: ADME, organism-based; conditions: in vivo, 0.5 h; in short: as §3
[26] = tested on: Heart; assay: Drug uptake in ICR mouse heart at 370 kBq/100 ul, iv at 10 mins by gamma-counting analysis; assay type: ADME, organism-based; conditions: in vivo; in short: as §3
[27] = tested on: Brain; assay: Drug uptake in ICR mouse brain at 370 kBq/100 ul, iv at 60 mins by gamma-counting analysis; assay type: ADME, organism-based; conditions: in vivo, 1 h; in short: as §3
[28] = tested on: Heart; assay: Drug uptake in ICR mouse heart at 370 kBq/100 ul, iv at 2 mins by gamma-counting analysis; assay type: ADME, organism-based; conditions: in vivo; in short: as §3
[29] = tested on: Brain; assay: Drug uptake in ICR mouse brain at 370 kBq/100 ul, iv at 30 mins by gamma-counting analysis; assay type: ADME, organism-based; conditions: in vivo, 0.5 h; in short: as §3
[30] = tested on: Brain; assay: Drug uptake in ICR mouse brain at 370 kBq/100 ul, iv at 10 mins by gamma-counting analysis; assay type: ADME, organism-based; conditions: in vivo; in short: as §3
[31] = tested on: Brain; assay: Drug uptake in ICR mouse brain at 370 kBq/100 ul, iv at 2 mins by gamma-counting analysis; assay type: ADME, organism-based; conditions: in vivo; in short: as §3
[32] = tested on: Blood; assay: Drug uptake in ICR mouse blood at 370 kBq/100 ul, iv at 30 mins by gamma-counting analysis; assay type: ADME, organism-based; conditions: in vivo, 0.5 h; in short: as §3
[33] = tested on: Blood; assay: Drug uptake in ICR mouse blood at 370 kBq/100 ul, iv at 60 mins by gamma-counting analysis; assay type: ADME, organism-based; conditions: in vivo, 1 h; in short: as §3
[34] = tested on: Blood; assay: Drug uptake in ICR mouse blood at 370 kBq/100 ul, iv at 10 mins by gamma-counting analysis; assay type: ADME, organism-based; conditions: in vivo; in short: as §3
[35] = tested on: Blood; assay: Drug uptake in ICR mouse blood at 370 kBq/100 ul, iv at 2 mins by gamma-counting analysis; assay type: ADME, organism-based; conditions: in vivo; in short: as §3
[36] = tested on: Brain; assay: Drug uptake in healthy human brain at 370 KBq/100 ul after 1 hr by autoradiographic analysis; assay type: ADME, tissue-based; conditions: in vitro
[37] = Displacement of [125I]-IMPY from amyloid beta (1 to 42) fibrils after 2 hrs by gamma-counting analysis
In short: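 Competition binding with aggregated Aβ1-42 fibrils and [125I]IMPY (60000−100000 cpm/100 μL) in 0.05% BSA (1 mL total); inhibitors 10⁻⁴−10^−8.5 M in ethanol. Incubated 37 °C for 2 h, then GF/B vacuum filtration with PBS (0.02 M, pH 7.4) washes and γ counting. Three repeats; IC50 converted to Ki by Cheng−Prusoff.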

[38] = tested on: Brain; assay: Drug uptake in wild type C57BL6 mouse brain at 370 KBq/100 ul after 1 hr by autoradiographic analysis; assay type: ADME, tissue-based; conditions: in vitro
In short: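 Paraffin brain sections from 12-month-old male control C57BL6 mice were deparaffinized through xylene and graded ethanol, then held in PBS (0.2 M, pH 7.4) for 30 min. They were incubated with the ¹⁸F tracer (370 KBq per 100 μL) for 1 h at room temperature. Sections were washed in 40% EtOH, rinsed with water for 1 min, dried, and exposed to a phosphor plate for 2 h. The same sections were then stained with thioflavin S.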

[39] = n-Octanol-PBS buffer partition coefficient, log D of the compound at 1.5 MBq after 3 mins at pH 7.4; assay type: physicochemical
In short: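 The tracer was partitioned between n-octanol and PBS by vortexing for 3 min at room temperature, then centrifuged for 5 min at 3000 rpm. Samples of the octanol (50 μL) and aqueous (500 μL) layers were counted. log D is the log of the octanol/PBS counts-per-gram ratio. The octanol layer was repartitioned until values were consistent. Measured in triplicate and repeated three times.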

[40] = tested on: Brain; assay: Ratio of drug uptake in brain at 2 mins to drug uptake in brain at 60 mins in ICR mouse at 370 KBq/100 ul, iv; assay type: ADME, organism-based; conditions: in vivo; in short: as §2
[41] = tested on: Bone; assay: Drug uptake in ICR mouse bone at 370 kBq/100 ul, iv at 60 mins by gamma-counting analysis; assay type: ADME, organism-based, Bone element; conditions: in vivo, 1 h; in short: as §3
[42] = tested on: Bone; assay: Drug uptake in ICR mouse bone at 370 kBq/100 ul, iv at 30 mins by gamma-counting analysis; assay type: ADME, organism-based, Bone element; conditions: in vivo, 0.5 h; in short: as §3
[43] = tested on: Bone; assay: Drug uptake in ICR mouse bone at 370 kBq/100 ul, iv at 2 mins by gamma-counting analysis; assay type: ADME, organism-based, Bone element; conditions: in vivo; in short: as §3
[44] = tested on: Bone; assay: Drug uptake in ICR mouse bone at 370 kBq/100 ul, iv at 10 mins by gamma-counting analysis; assay type: ADME, organism-based, Bone element; conditions: in vivo; in short: as §3
[45] = tested on: Intestine; assay: Drug uptake in ICR mouse intestine assessed per organ at 370 kBq/100 ul, iv at 60 mins by gamma-counting analysis; assay type: ADME, organism-based; conditions: in vivo, 1 h; in short: as §1

Drug uptake [1]: 28.65 %ID
Drug uptake [2]: 22.9 %ID
Drug uptake [3]: 10.81 %ID
Drug uptake [4]: 12.02 %ID
Drug uptake [5]: 12.93 %ID
Drug uptake [6]: 12.32 %ID
Drug uptake [7]: 5.08 %ID
Drug uptake [8]: 2.54 % ID/g
Drug uptake [9]: 3.73 % ID/g
Drug uptake [10]: 4.79 % ID/g
Drug uptake [11]: 2.34 % ID/g
Drug uptake [12]: 8.51 % ID/g
Drug uptake [13]: 2.81 % ID/g
Drug uptake [14]: 3.15 % ID/g
Drug uptake [15]: 5.3 % ID/g
Drug uptake [16]: 1.79 % ID/g
Drug uptake [17]: 2.64 % ID/g
Drug uptake [18]: 2.18 % ID/g
Drug uptake [19]: 4.13 % ID/g
Drug uptake [20]: 4.21 % ID/g
Drug uptake [21]: 6.47 % ID/g
Drug uptake [22]: 14.22 % ID/g
Drug uptake [23]: 9.32 % ID/g
Drug uptake [24]: 2.5 % ID/g
Drug uptake [25]: 3.16 % ID/g
Drug uptake [26]: 3.35 % ID/g
Drug uptake [27]: 1.78 % ID/g
Drug uptake [28]: 5.5 % ID/g
Drug uptake [29]: 2.06 % ID/g
Drug uptake [30]: 2.05 % ID/g
Drug uptake [31]: 4.05 % ID/g
Drug uptake [32]: 3.16 % ID/g
Drug uptake [33]: 2.74 % ID/g
Drug uptake [34]: 3.04 % ID/g
Drug uptake [35]: 5.07 % ID/g
Drug uptake [36]: Not Active
Ki [37]: 76.9 nM
Drug uptake [38]: Not Active
logD at 0.05 h [39]: 2.86
Ratio [40]: 2.28
Drug uptake [41]: 3.93 % ID/g
Drug uptake [42]: 2.46 % ID/g
Drug uptake [43]: 1.75 % ID/g
Drug uptake [44]: 1.92 % ID/g
Drug uptake [45]: 25.16 %ID
SMILES: CNc1ccc(-c2nc3cc(OCCOCCOCC[18F])ccc3o2)cn1

Reference: ChEMBL document CHEMBL2177098, “Synthesis and evaluation of novel ¹⁸F labeled 2-pyridinylbenzoxazole and 2-pyridinylbenzothiazole derivatives as ligands for positron emission tomography (PET) imaging of β-amyloid plaques” (J Med Chem, 2012)
